Laboratory results from ChEMBL document CHEMBL1128352, “Substituted (1,2-diarylethyl)amide acyl-CoA:cholesterol acyltransferase inhibitors: effect of polar groups on in vitro and in vivo activity” (J Med Chem, 1995).

How the values were obtained:
[1] = target: T1, Sterol O-acyltransferase 1 (Rattus norvegicus, UniProt O70536); assay: In vitro inhibition of acyl coenzyme A:cholesterol acyltransferase 1, rat liver microsomal assay
T1 sequence (O70536 whole entry): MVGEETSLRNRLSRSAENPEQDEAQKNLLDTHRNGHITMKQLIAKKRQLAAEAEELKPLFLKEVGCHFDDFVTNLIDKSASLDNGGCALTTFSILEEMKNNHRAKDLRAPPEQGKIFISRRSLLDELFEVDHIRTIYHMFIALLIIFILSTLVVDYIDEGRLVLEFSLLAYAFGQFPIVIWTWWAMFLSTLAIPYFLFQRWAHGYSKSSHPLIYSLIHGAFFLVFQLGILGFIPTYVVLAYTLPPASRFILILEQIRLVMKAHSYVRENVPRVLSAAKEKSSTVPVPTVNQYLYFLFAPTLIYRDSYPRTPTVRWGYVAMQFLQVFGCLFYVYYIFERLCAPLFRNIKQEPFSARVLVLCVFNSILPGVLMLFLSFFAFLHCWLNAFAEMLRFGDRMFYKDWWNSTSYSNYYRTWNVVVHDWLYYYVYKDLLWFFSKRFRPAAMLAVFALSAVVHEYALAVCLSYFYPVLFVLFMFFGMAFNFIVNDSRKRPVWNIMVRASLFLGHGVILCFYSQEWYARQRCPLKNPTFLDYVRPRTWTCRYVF
Method in brief: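 Compound added from DMSO stock and preincubated 15 min at 37 °C. [³H]oleoyl-CoA (10 µM final, 1 µCi) then added for 15 min at 37 °C. Cholesteryl [³H]oleate separated by silica TLC and counted by liquid scintillation.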

Cricetinae gen. sp. [2] = assay: In vivo effect on cholesteryl esters level of cholesterol-fed hamsters at a dose of 50 mg/kg per oral; format: functional
Method in brief: (§1)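 Male golden Syrian hamsters (100–125 g) were fed a high-cholesterol diet for 7 days. Compound was given by oral gavage in 0.2 mL corn oil/day. Liver lipids were Folch-extracted and hepatic cholesteryl ester measured by HPLC. Results are given as percent change versus cholesterol-fed controls dosed with vehicle alone.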

Cricetinae gen. sp. [3] = assay: In vivo effect on serum cholesterol level of cholesterol-fed hamsters at a dose of 50 mg/kg per oral; format: functional
Cricetinae gen. sp. [4] = assay: In vivo effect on cholesteryl esters in cholesterol-fed hamsters at a dose of 50(mpk); format: functional; method in brief: as §1
Cricetinae gen. sp. [5] = assay: In vivo effect on serum cholesterol level of cholesterol-fed hamsters at a dose of 50(mpk); format: functional
Cricetinae gen. sp. [6] = assay: In vivo dose effecting the cholesteryl esters in cholesterol-fed hamsters at a dose of 50(mpk); format: functional
Cricetinae gen. sp. [7] = assay: In vivo effect on serum cholesterol level of cholesterol-fed hamsters at a dose of 100(mpk); format: functional
Cricetinae gen. sp. [8] = assay: In vivo effect on cholesteryl esters in cholesterol-fed hamsters at a dose of 100(mpk); format: functional; method in brief: as §1
[9] = target: T2, Sterol O-acyltransferase 1 (Rattus norvegicus) (UniProt O70536); assay: In vitro ability of compound to inhibit Acyl coenzyme A:cholesterol acyltransferase 1 using rat liver microsomal assay; conditions: concentration not given here
T2 sequence (whole entry): T1 sequence (O70536 whole entry)
Method in brief: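 Rat liver microsomes (12.5 µg protein) in 0.1 M potassium phosphate with 2 mM DTT, pH 7.4, and 90 µM fatty-acid-free BSA. Compound added from DMSO stock and preincubated 15 min at 37 °C. [³H]oleoyl-CoA (10 µM final, 1 µCi) then added for 15 min at 37 °C. Cholesteryl [³H]oleate separated by silica TLC and counted by liquid scintillation.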

Row | SMILES | IC50 [1] [nM] | Change (Cricetinae gen. sp. [2]) [%] | Change (Cricetinae gen. sp. [3]) [%] | further results
1 | COc1ccccc1C(Cc1ccccc1)NC(=O)C(c1ccccc1)c1ccccc1 (configuration not stated) | 1800 | -51 | 0 | 
2 | C[Si](C)(C)CCOCn1ccnc1CC(NC(=O)C(c1ccccc1)c1ccccc1)c1ccccc1 (configuration not stated) | 5000 | -24 | 0 | 
3 | CCCCCCCN(Cc1ccc(CC(C)(C)C)cc1)C(=O)Nc1ccc(F)cc1F [CL-277082] |  |  |  | Change (Cricetinae gen. sp. [4]): -85%; Change (Cricetinae gen. sp. [5]): -29%; ED50 (Cricetinae gen. sp. [6]): 15 mg/kg
4 | C[Si](C)(C)CCOCn1ccnc1C(Cc1ccccc1)NC(=O)C(c1ccccc1)c1ccccc1 (configuration not stated) | > 10000 |  |  | 
5 | COc1ccc(CC(NC(=O)C(c2ccccc2)c2ccccc2)c2cccc(OC)c2)cc1 (configuration not stated) | 2400 | 0 | -20 | 
6 | CS(=O)(=O)Nc1ccc(CC(NC(=O)C(c2ccccc2)c2ccccc2)c2ccccc2)cc1 (configuration not stated) | 360 | -32 | -17 | 
7 | Nc1ccc(CC(NC(=O)C(c2ccccc2)c2ccccc2)c2ccccc2)cc1 (racemic) |  |  |  | Change (Cricetinae gen. sp. [4]): -60%; Change (Cricetinae gen. sp. [5]): -13%; ED50 (Cricetinae gen. sp. [6]): 21 mg/kg
8 | COC(=O)c1ccc(CC(NC(=O)C(c2ccccc2)c2ccccc2)c2ccccc2)cc1 (configuration not stated) | > 10000 |  |  | 
9 | Nc1ccc(CC(NC(=O)C(c2ccccc2)c2ccccc2)c2ccccc2)cc1 (single isomer, unassigned; (-)) |  | -81 | 0 | 
10 | COc1ccc(CC(NC(=O)C(c2ccccc2)c2ccccc2)c2ccc(OC)cc2)cc1 (configuration not stated) | > 10000 | -32 | 0 | 
11 | O=C(O)c1ccc(C(Cc2ccccc2)NC(=O)C(c2ccccc2)c2ccccc2)cc1 (configuration not stated) | 10000 | 0 | 0 | 
12 | COc1ccc(CC(NC(=O)C(c2ccccc2)c2ccccc2)c2ccccc2)cc1OC (configuration not stated) | 500 | -26 | -21 | 
13 | COc1cccc(C(Cc2ccccc2)NC(=O)C(c2ccccc2)c2ccccc2)c1 (configuration not stated) | 1500 | 0 | 0 | 
14 | Nc1ccc(CC(NC(=O)C(c2ccccc2)c2ccccc2)c2ccccc2)cc1 (stereo in doubt; (+)-5) |  | 0 |  | 
15 | COc1ccc(C(Cc2ccccc2)NC(=O)C(c2ccccc2)c2ccccc2)cc1 (configuration not stated) | 1500 | -69 | -14 | 
16 | CCCCCCCCCCC(C)(C)C(=O)Nc1c(OC)cc(OC)cc1OC [CL-976] |  |  |  | Change (Cricetinae gen. sp. [4]): -67%; Change (Cricetinae gen. sp. [5]): -10%; ED50 (Cricetinae gen. sp. [6]): 20 mg/kg
17 | CCCCCCCC/C=C\CCCCCCCC(=O)NC(Cc1ccccc1)c1ccccc1 (configuration not stated) |  |  |  | Change (Cricetinae gen. sp. [7]): -4%; Change (Cricetinae gen. sp. [8]): -23%
18 | O=C(NC(Cc1ccccc1)c1cccc(O)c1)C(c1ccccc1)c1ccccc1 (configuration not stated) |  | -19 | -17 | inhibition [9]: 88%
19 | CCCCCCCC/C=C\CCCCCCC(C)(C)C(=O)NC(Cc1ccc(N)cc1)c1ccccc1 (configuration not stated) | 360 |  |  | Change (Cricetinae gen. sp. [7]): -24%; Change (Cricetinae gen. sp. [8]): -54%
20 | CCCCCCCCCC[Si](C)(C)CCC(=O)NC(Cc1ccc(C)cc1)c1ccccc1 (configuration not stated) | 300 |  |  | Change (Cricetinae gen. sp. [7]): -5%; Change (Cricetinae gen. sp. [8]): 0%
21 | O=C(NC(Cc1ccc(O)cc1)c1ccc(O)cc1)C(c1ccccc1)c1ccccc1 (configuration not stated) |  | -40 | -20 | inhibition [9]: 97%

Continued, in another order:

Row | IC50 [1] [nM] | SMILES | Change (Cricetinae gen. sp. [2]) [%] | Change (Cricetinae gen. sp. [3]) [%] | further results
22 | 800 | O=C(NC(Cc1ccc(O)cc1)c1ccccc1)C(c1ccccc1)c1ccccc1 (configuration not stated) | 0 | 0 | 
23 | > 10000 | O=C(O)c1ccc(CC(NC(=O)C(c2ccccc2)c2ccccc2)c2ccccc2)cc1 (configuration not stated) |  |  | 
24 | 1600 | COc1ccc(CC(NC(=O)C(c2ccccc2)c2ccccc2)c2ccccc2)cc1 (configuration not stated) | -65 | -14 | 
25 | 350 | CC(=O)Nc1ccc(CC(NC(=O)C(c2ccccc2)c2ccccc2)c2ccccc2)cc1 (configuration not stated) | 0 | -12 | 
26 | 2300 | O=C(NC(Cc1ccccc1)c1ccncc1)C(c1ccccc1)c1ccccc1 (configuration not stated) | -29 | -13 | 
27 | > 10000 | O=C(NC(Cc1ccccc1)c1ncc[nH]1)C(c1ccccc1)c1ccccc1 (configuration not stated) |  |  | 
28 | 4000 | O=C(NC(Cc1ccccc1)c1cccnc1)C(c1ccccc1)c1ccccc1 (configuration not stated) | 0 | -9 | 
29 | 5000 | Nc1cccc(CC(NC(=O)C(c2ccccc2)c2ccccc2)c2ccccc2)c1 (configuration not stated) | -31 | -15 | 
30 | 460 | O=C(NC(Cc1ccccc1)c1ccccc1)C(c1ccccc1)c1ccccc1 (configuration not stated) |  |  | Change (Cricetinae gen. sp. [4]): -15%; Change (Cricetinae gen. sp. [5]): 0%
31 | 2800 | Nc1ccc(C(Cc2ccccc2)NC(=O)C(c2ccccc2)c2ccccc2)cc1 (configuration not stated) | -24 | 0 | 
32 | 3500 | O=C(NC(Cn1ccnc1)c1ccccc1)C(c1ccccc1)c1ccccc1 (configuration not stated) | 0 | 0 | 
33 | > 10000 | O=C(NC(Cc1ccccc1)c1cc[n+]([O-])cc1)C(c1ccccc1)c1ccccc1 (configuration not stated) | -28 | 0 | 
34 | 1800 | O=C(NC(Cc1ccncc1)c1ccccc1)C(c1ccccc1)c1ccccc1 (configuration not stated) | -52 | -10 | 
35 | > 10000 | O=C(NC(Cc1ncc[nH]1)c1ccccc1)C(c1ccccc1)c1ccccc1 (configuration not stated) |  |  | 
36 | 5000 | CCCCCCCn1ccnc1CC(NC(=O)C(c1ccccc1)c1ccccc1)c1ccccc1 (configuration not stated) | 0 | 0 | 
37 | 1000 | O=C(NC(Cc1ccccc1)c1ccc(O)cc1)C(c1ccccc1)c1ccccc1 (configuration not stated) | -69 | -14 | 
